{"source": "ChEMBL document CHEMBL4480400", "about": "“Development of an N-Acyl Amino Acid That Selectively Inhibits the Glycine Transporter 2 To Produce Analgesia in a Rat Model of Chronic Pain” (J Med Chem, 2019)", "key": {"[1]": {"assay": "Ratio of drug uptake in Sprague-Dawley rat brain to plasma at 27.5 mg/kg, ip after 24 hrs by UPLC analysis", "format": "ADME, organism-based", "details": "read-out: BPR", "procedure,_shortened": "(§1)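 Male Sprague-Dawley rats (250–306 g) got one ip dose of a suspension (10% v/v DMSO, 1% solutol HS-15 in 50 mM PBS, pH 7.4). Terminal cardiac-puncture heparinised plasma and whole brain were sampled over 24 h, n=3 rats per time point. Samples were extracted by protein precipitation and read by UPLC-MS/MS in positive ESI MRM with a diazepam internal standard. Parameters are non-compartmental; the time-averaged B/P comes from AUC0-24h.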"}, "[2]": {"assay": "AUC (0 to 24 hrs) in Sprague-Dawley rat brain at 27.5 mg/kg, ip by UPLC analysis", "format": "ADME, organism-based", "design": "time < 24 hr, dose 27.5 mg/kg, route intraperitoneal", "details": "in vivo", "procedure,_shortened": "as §1"}, "[3]": {"assay": "AUC (0 to 24 hrs) in Sprague-Dawley rat plasma at 27.5 mg/kg, ip by UPLC analysis", "format": "ADME, organism-based", "design": "dose 27.5 mg/kg, time < 24 hr, route intraperitoneal", "details": "in vivo", "procedure,_shortened": "as §1"}, "Rattus norvegicus": {"system": "Rattus norvegicus", "assay": "Analgesic activity in Sprague-Dawley rat model of neuropathic pain assessed as reduction in allodynia at 3 mg/kg, ip administered as single dose measured after 90 mins post injection", "format": "functional, organism-based", "procedure,_shortened": "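Male Sprague-Dawley rats were tested 14 days after nerve-constriction surgery. Mechanical paw withdrawal threshold was measured with von Frey filaments (0.4–15.1 g) by the up-down method, bounded at 0.2 and 15 g. Rats got a single ip injection with vehicle of 1% DMSO, 10% Solutol HS15 in 0.9% saline. Testing ran at 15–360 min post-injection with Bonferroni comparisons against vehicle.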"}, "[4]": {"assay": "Tmax in Sprague-Dawley rat plasma at 27.5 mg/kg, ip by UPLC analysis", "format": "ADME, organism-based", "procedure,_shortened": "as §1"}, "[5]": {"molecular_target": "T1, Sodium- and chloride-dependent glycine transporter 1 (Homo sapiens, UniProt P48067)", "T1 sequence (P48067 whole entry)": "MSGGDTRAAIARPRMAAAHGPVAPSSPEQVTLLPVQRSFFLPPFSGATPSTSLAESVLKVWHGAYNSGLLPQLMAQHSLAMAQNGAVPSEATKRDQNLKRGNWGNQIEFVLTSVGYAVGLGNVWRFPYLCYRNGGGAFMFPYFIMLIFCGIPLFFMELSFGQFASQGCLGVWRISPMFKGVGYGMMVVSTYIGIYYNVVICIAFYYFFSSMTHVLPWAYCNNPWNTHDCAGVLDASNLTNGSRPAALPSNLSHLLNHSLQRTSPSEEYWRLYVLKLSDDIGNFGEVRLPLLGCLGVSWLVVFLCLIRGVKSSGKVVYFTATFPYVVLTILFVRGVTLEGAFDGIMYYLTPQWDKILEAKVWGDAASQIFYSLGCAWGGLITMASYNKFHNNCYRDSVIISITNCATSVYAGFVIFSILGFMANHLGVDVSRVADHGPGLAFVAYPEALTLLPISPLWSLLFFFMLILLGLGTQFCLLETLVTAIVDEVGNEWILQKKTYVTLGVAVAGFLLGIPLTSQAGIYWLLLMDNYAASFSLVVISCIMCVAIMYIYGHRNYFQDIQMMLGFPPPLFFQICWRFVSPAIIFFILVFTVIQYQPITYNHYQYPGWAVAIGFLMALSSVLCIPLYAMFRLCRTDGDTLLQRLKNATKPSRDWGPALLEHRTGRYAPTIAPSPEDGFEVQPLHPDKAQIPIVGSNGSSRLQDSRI", "assay": "Inhibition of recombinant human GlyT1b expressed in Xenopus laevis oocytes assessed as reduction in channel current by two-electrode voltage clamp electrophysiology", "format": "cell-based"}}, "note": "The source made the active and inactive calls."}
{"smiles": "CCCCCCCC/C=C\\CCCCCCCC(=O)N[C@H](CCCCN)C(=O)O.Cl", "values": [{"measurement": "Kp at 24 h", "setting": "[1]", "value": 1.1}, {"measurement": "AUC", "setting": "[2]", "value": 38479, "unit": "ng·h/g"}, {"measurement": "AUC", "setting": "[3]", "value": 122.473, "unit": "µg·h/mL"}, {"measurement": "Activity", "setting": "Rattus norvegicus", "value": "Active"}, {"measurement": "Tmax", "setting": "[4]", "value": 1, "unit": "h"}, {"measurement": "IC50", "setting": "[5]", "value": "> 3", "unit": "µM"}]}
